Experimental data: ChEMBL document CHEMBL4411315, “Discovery of Novel Dual Histone Deacetylase and Mammalian Target of Rapamycin Target Inhibitors as a Promising Strategy for Cancer Therapy” (J Med Chem, 2019)

Experiments:
Raji = assay: Antiproliferative activity against human Raji cells after 72 hrs by MTT assay; format: functional, cell-based
How it was run: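 Log-phase cells were plated at 10000-15000 per well and exposed to serial concentrations after 24 h for 72 h. Read-out was MTT for 1-3 h, then 20% SDS overnight and absorbance at 570 nm. IC50 was calculated from growth versus untreated control, as mean ± SEM of at least three independent experiments.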

[1] = molecular target: PI3-kinase p110-alpha/p85-alpha (Homo sapiens) (UniProt P27986+P42336); assay: Inhibition of recombinant human full length N-terminal His-tagged/untagged p110alpha/p85alpha expressed in baculovirus expression system at 500 nM using PIP2 as substrate after 1 hr by Kinase-Glo reagent-based assay relative to control
MCF7 = assay: Antiproliferative activity against human MCF7 cells after 72 hrs by MTT assay; format: functional, cell-based; conditions: MCF7, 72 h
HCT-116 [2] = assay: Antiproliferative activity against human HCT116 cells after 72 hrs by MTT assay; format: functional, cell-based; conditions: HCT-116, 72 h
[3] = molecular target: Serine/threonine-protein kinase mTOR (Homo sapiens, UniProt P42345); assay: Inhibition of recombinant N-terminal FLAG-tagged human mTOR (1362 to end residues) at 500 nM using ULight-4E-BP1 (Thr37/46) peptide as substrate after 1 hr by fluorescence assay relative to control
MM1.S = assay: Antiproliferative activity against human MM1S cells after 72 hrs by MTT assay; format: functional, cell-based
HCT-116 [4] = assay: Antiproliferative activity against human HCT116 cells at 0.5 uM after 72 hrs by MTT assay relative to control; format: functional; conditions: HCT-116, 72 h
How it was run: (§1)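 HCT116 cells were grown in DMEM and Ramos cells in RPMI 1640, each with 10% FBS and penicillin/streptomycin, at 37 °C in 5% CO2. Log-phase cells were seeded at 10000-15000 per well and dosed after 24 h at 5 or 0.5 μM for 72 h. MTT was added for 1-3 h, followed by 20% SDS overnight, and A570 was read. Percent inhibition is relative to untreated control, as the mean of at least two experiments.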

Ramos [5] = assay: Antiproliferative activity against human Ramos cells at 0.5 uM after 72 hrs by MTT assay relative to control; format: functional; how it was run: as §1
Ramos [6] = assay: Antiproliferative activity against human Ramos cells at 5 uM after 72 hrs by MTT assay relative to control; format: functional; how it was run: as §1
HCT-116 [7] = assay: Antiproliferative activity against human HCT116 cells at 5 uM after 72 hrs by MTT assay relative to control; format: functional; conditions: HCT-116, 72 h; how it was run: as §1
OCI-AML2 = assay: Antiproliferative activity against human OCI-AML2 cells after 72 hrs by MTT assay; format: functional, cell-based; conditions: OCI-AML2, 72 h
MV4-11 = assay: Antiproliferative activity against human MV4-11 cells after 72 hrs by MTT assay; format: functional, cell-based; conditions: MV4-11, 72 h
OCI-AML-3 = assay: Antiproliferative activity against human OCI-AML3 cells after 72 hrs by MTT assay; format: functional, cell-based; conditions: OCI-AML-3, 72 h

Row | Structure (SMILES) | IC50 (Raji) [nM] | inhibition [1] [%] | IC50 (MCF7) [nM] | IC50 (HCT-116 [2]) [nM] | inhibition [3] [%] | IC50 (MM1.S) [nM] | inhibition at 0.5 µM (HCT-116 [4]) [%] | inhibition at 0.5 µM (Ramos [5]) [%] | inhibition at 5 µM (Ramos [6]) [%] | inhibition at 5 µM (HCT-116 [7]) [%] | IC50 (OCI-AML2) [nM] | IC50 (MV4-11) [nM] | IC50 (OCI-AML-3) [nM]
1 | O=C(CCCCCCn1ncc2c(N3CCOCC3)nc(-c3ccoc3)nc21)NO | 7.7 | 8.4 | 156 | 34.9 | 35 | 15.6 | – | – | – | – | – | – | –
2 | CC(O)CNC(=O)Nc1ccc(-c2nc(N3CCOCC3)c3cnn(CCCCCCC(=O)NO)c3n2)cc1 (stereo not drawn) | 153 | – | – | 441 | – | 305 | – | – | – | – | – | – | –
3 | O=C(CCn1ncc2c(N3CCOCC3)nc(N3CCOCC3)nc21)NO | – | 11 | – | – | -5 | – | 6.3 | 8.5 | 15.7 | 22.4 | – | – | –
4 | Nc1ccc(-c2nc(N3CCOCC3)c3cnn(CCCCCCC(=O)NO)c3n2)cn1 | 7.1 | 1.9 | 163 | 61.3 | 35 | 8.4 | – | – | – | – | – | – | –
5 | CS(=O)(=O)c1ccc(-c2nc(N3CCOCC3)c3cnn(CCCCCCC(=O)NO)c3n2)cc1 | 111 | 31 | > 500 | 76.5 | 64 | 168 | – | – | – | – | – | – | –
6 | O=C(/C=C/c1ccc(Cn2ncc3c(N4CCOCC4)nc(N4CCOCC4)nc32)cc1)NO | – | -3 | – | – | -5.4 | – | 12 | 16.8 | 98.2 | 59.5 | – | – | –
7 | CNC(=O)Nc1ccc(-c2nc(N3CCOCC3)c3cnn(CCCCCCC(=O)NO)c3n2)cc1 | 3.5 | – | – | 51.6 | – | 13.4 | – | – | – | – | – | – | –
8 | CCCCNC(=O)Nc1ccc(-c2nc(N3CCOCC3)c3cnn(CCCCCCC(=O)NO)c3n2)cc1 | 19.1 | – | – | 33.9 | – | 15.3 | – | – | – | – | 9.71 | 18.3 | 8.79
9 | O=C(CCCCCCn1ncc2c(N3CCOCC3)nc(N3CCOCC3)nc21)NO | 159 | 4.5 | 372 | 89.9 | 2.2 | 192 | 92.9 | 91 | 97.4 | 95.2 | – | – | –
10 | CCNC(=O)Nc1ccc(-c2nc(N3CCOCC3)c3cnn(CCCCCCC(=O)NO)c3n2)cc1 | 19.7 | – | – | 61.9 | – | 11.8 | – | – | – | – | 18.4 | 10.4 | 16.3
11 | CN1CCN(c2nc(N3CCOCC3)c3cnn(CCCCCCC(=O)NO)c3n2)CC1 | – | -6.2 | – | – | -0.4 | – | 59.9 | 90.1 | 99.5 | 80.3 | – | – | –
12 | O=C(CCCCCCn1ncc2c(N3CCOCC3)nc(-c3ccsc3)nc21)NO | 14.6 | 9.7 | 202 | 72.8 | 55 | 35.6 | – | – | – | – | – | – | –
13 | O=C(CCCCn1ncc2c(N3CCOCC3)nc(N3CCOCC3)nc21)NO | – | 15 | – | – | -5.4 | – | 22.6 | 33.3 | 60.2 | 55.8 | – | – | –
14 | COc1ccc(-c2nc(N3CCOCC3)c3cnn(CCCCCCC(=O)NO)c3n2)cn1 | 44.9 | 3.3 | 372 | 66.9 | 58 | > 500 | – | – | – | – | – | – | –
15 | O=C(CCCCCCn1ncc2c(N3CCOCC3)nc(-c3cccnc3)nc21)NO | > 500 | -0.1 | > 500 | 296 | 17 | > 500 | – | – | – | – | – | – | –
16 | O=C(CCCCCCn1ncc2c(N3CCOCC3)nc(-c3ccc(NC(=O)Nc4ncc(Br)cn4)cc3)nc21)NO | 60.8 | – | – | 144 | – | 64.3 | – | – | – | – | – | – | –
17 | COc1cccc(NC(=O)Nc2ccc(-c3nc(N4CCOCC4)c4cnn(CCCCCCC(=O)NO)c4n3)cc2)c1 | 247 | – | – | > 500 | – | 464 | – | – | – | – | – | – | –
18 | CCCNC(=O)Nc1ccc(-c2nc(N3CCOCC3)c3cnn(CCCCCCC(=O)NO)c3n2)cc1 | 42.5 | – | – | 104 | – | 83.4 | – | – | – | – | – | – | –
19 | O=C(CCCn1ncc2c(N3CCOCC3)nc(N3CCOCC3)nc21)NO | – | 17 | – | – | 21 | – | 15.7 | 20.5 | 39.6 | 30.1 | – | – | –
20 | O=C(CCCCCCCn1ncc2c(N3CCOCC3)nc(N3CCOCC3)nc21)NO | – | -1.2 | – | – | 4.4 | – | 13.8 | 26.9 | 99.1 | 71.8 | – | – | –
21 | CN1CCN(c2nc(N3CCOCC3)c3cnn(CCCCCC(=O)NO)c3n2)CC1 | – | 1.5 | – | – | -1.7 | – | 10.2 | 91.2 | 99.5 | 56.9 | – | – | –
22 | Cc1cccnc1NC(=O)Nc1ccc(-c2nc(N3CCOCC3)c3cnn(CCCCCCC(=O)NO)c3n2)cc1 | 19 | – | – | 24.6 | – | 20.2 | – | – | – | – | – | – | –
23 | Cc1ccc(NC(=O)Nc2ccc(-c3nc(N4CCOCC4)c4cnn(CCCCCCC(=O)NO)c4n3)cc2)cc1 | 22.1 | – | – | 26.1 | – | 24.7 | – | – | – | – | – | – | –
24 | O=C(CCCCCCn1ncc2c(N3CCOCC3)nc(-c3ccc(NC(=O)NCCO)cc3)nc21)NO | 61.1 | – | – | 57.2 | – | 60.3 | – | – | – | – | – | – | –
25 | O=C(CCCCCCn1ncc2c(N3CCOCC3)nc(-c3cc[nH]c3)nc21)NO | 15.3 | -3.8 | 180 | 107 | 85 | 52.3 | – | – | – | – | – | – | –
26 | Nc1ncc(-c2nc(N3CCOCC3)c3cnn(CCCCCCC(=O)NO)c3n2)cn1 | 31.7 | 1.2 | 221 | 163 | 40 | 32.6 | – | – | – | – | – | – | –
27 | O=C(Cn1ncc2c(N3CCOCC3)nc(N3CCOCC3)nc21)NO | – | 5.9 | – | – | – | – | 3.5 | 1.1 | 12.4 | 18.1 | – | – | –
28 | COc1ccc(-c2nc(N3CCOCC3)c3cnn(CCCCCCC(=O)NO)c3n2)cc1 | 29.3 | -1 | 70.6 | 38 | 38 | 354 | – | – | – | – | – | – | –
29 | O=C(CCCCCn1ncc2c(N3CCOCC3)nc(N3CCOCC3)nc21)NO | – | 1 | – | – | -4.2 | – | 62.4 | 69.2 | 94.6 | 92.1 | – | – | –
